{"data": "Published values gathered from unrelated publications", "TDP1": "Tyrosyl-DNA phosphodiesterase 1 (TDP1, Homo sapiens, UniProt Q9NUW8)", "MAOA": "Amine oxidase [flavin-containing] A (MAOA, Homo sapiens, UniProt P21397)", "GSR": "Glutathione reductase, mitochondrial (GSR, Homo sapiens, UniProt P00390)", "SLC22A6": "Solute carrier family 22 member 6 (SLC22A6, Homo sapiens, UniProt Q4U2R8)", "PRMT3": "Protein arginine N-methyltransferase 3 (PRMT3, Homo sapiens, UniProt O60678)", "LDHA": "L-lactate dehydrogenase A chain (LDHA, Homo sapiens, UniProt P00338)", "note": "Compare with care: the assays were run in different laboratories."}
{"Structure (SMILES)": "C[C@@H]1C[C@@H](O)/C=C/C=C\\CC(=O)Cc2c(Cl)c(O)cc(O)c2C(=O)O1", "target": "Mitogen-activated protein kinase kinase kinase 7 (MAP3K7, Homo sapiens, UniProt O43318)", "assay": "enzyme activity, inhibitor, ATP luminescence", "IC50 [µM]": "> 10"}
{"Structure (SMILES)": "CCN(CC)CCCOc1cc2cc3c(cc2c2nc(OC)c4cc(OC)c(OC)cc4c12)OCO3", "target": "TDP1", "assay": "enzyme activity, inhibitor", "IC50 [µM]": "5.5 to 13"}
{"Structure (SMILES)": "CCOCc1nc(O)c(-c2nnc(Cc3ccc(Cl)cn3)o2)c(O)c1-c1c(OC)cccc1OC", "target": "Histamine H2 receptor (HRH2, Homo sapiens, UniProt P25021)", "assay": "ligand displacement, radioligand", "IC50 [µM]": "> 30"}
{"Structure (SMILES)": "O=C(/C=C/c1ccc(O)cc1)c1ccc(O)cc1O", "target": "MAOA", "assay": "enzyme activity, inhibitor", "IC50 [µM]": 22.7}
{"Structure (SMILES)": "CN(C)CCCN1c2ccccc2CCc2ccc(Cl)cc21", "target": "GSR", "assay": "enzyme activity, inhibitor, absorbance", "IC50 [µM]": "> 100"}
{"Structure (SMILES)": "CCS(=O)(=O)N1CC(CC#N)(n2cc(-c3ncnc4[nH]ccc34)cn2)C1", "target": "SLC22A6", "assay": "transporter uptake, inhibitor", "IC50 [µM]": "> 100"}
{"Structure (SMILES)": "Nc1ncnc2c1ncn2[C@@H]1O[C@H](CSCCNC(=O)NCCCc2ccccc2)[C@@H](O)[C@H]1O", "target": "PRMT3", "assay": "enzyme activity, inhibitor, fluorescence", "IC50 [µM]": "> 100"}
{"Structure (SMILES)": "CN1CCN(c2ccc(Nc3ncc4cc(C#N)c(=O)n(C5CCCC5)c4n3)cc2)CC1", "target": "Serine/threonine-protein kinase MARK2 (MARK2, Homo sapiens, UniProt Q7KZI7)", "assay": "enzyme activity, inhibitor", "IC50 [µM]": 0.566}
{"Structure (SMILES)": "COc1cc(-c2cc(=O)c3c(O)c(OC)c(O[C@@H]4O[C@H](CO)[C@@H](O)[C@H](O)[C@H]4O)cc3o2)ccc1O", "target": "LDHA", "assay": "enzyme activity, inhibitor", "setting": "pH 7.4", "IC50 [µM]": 153}
{"Structure (SMILES)": "CCOc1ccc2c(-c3cc(C)nc(Nc4cc(OC)cc(C(F)(F)F)c4)n3)cnn2n1", "target": "Homeodomain-interacting protein kinase 3 (HIPK3, Homo sapiens, UniProt Q9H422)", "assay": "enzyme activity, inhibitor", "IC50 [µM]": "> 10"}
{"Structure (SMILES)": "C#Cc1ccc(C(=O)C2=C(C)C(=O)c3ccccc3C2=O)cc1", "target": "GSR", "assay": "enzyme activity, inhibitor", "setting": "pH 6.9", "IC50 [µM]": 0.6}
{"Structure (SMILES)": "C[C@H](NC(=O)[C@@H](c1cccnc1)N(C(=O)CCl)c1ccc(-n2cccc2)cc1)c1ccccc1", "target": "Replicase polyprotein 1ab, main protease (rep, Severe acute respiratory syndrome coronavirus 2, UniProt P0DTD1)", "assay": "enzyme activity, inhibitor, FRET", "IC50 [µM]": 0.05}
{"Structure (SMILES)": "COc1cc2c(OC)nc3c4cc5c(cc4cc(OCCCN(C)C)c3c2cc1OC)OCO5", "target": "TDP1", "assay": "enzyme activity, inhibitor", "IC50 [µM]": 5.5}
{"Structure (SMILES)": "CC1(C)C(/C=C/C=C2/N(CCCc3ccccc3)c3ccc(Cl)cc3C2(C)C)=[N+](CCCc2ccccc2)c2ccc(Cl)cc21", "target": "Protein arginine N-methyltransferase 5 (PRMT5, Homo sapiens, UniProt O14744)", "assay": "enzyme activity, inhibitor, radiometric", "IC50 [µM]": 2.19}
{"Structure (SMILES)": "Nc1ncnc2c1ncn2[C@@H]1O[C@H](CSCCNC(=O)Nc2ccc(Cl)cc2)[C@@H](O)[C@H]1O", "target": "PRMT3", "assay": "enzyme activity, inhibitor, fluorescence", "IC50 [µM]": 22}
{"Structure (SMILES)": "CC(C)(C)n1nc(-c2ccc3nc(OC4CC4)ccc3c2)c(C(N)=O)c1N", "target": "Receptor-interacting serine/threonine-protein kinase 2 (RIPK2, Homo sapiens, UniProt O43353)", "assay": "cell-free assay", "IC50 [µM]": 0.2}
{"Structure (SMILES)": "O=C(Nc1cccc(NS(=O)(=O)c2ccc3oc4cc([N+](=O)[O-])ccc4c3c2)c1)C1(O)CC1", "target": "LDHA", "assay": "enzyme activity, inhibitor", "IC50 [µM]": 0.757}
{"Structure (SMILES)": "C#CCOc1ccc(/C=C/C(=O)N2CCC(Cc3ccccc3)CC2)cc1OC", "target": "MAOA", "assay": "enzyme activity, inhibitor, fluorescence", "IC50 [µM]": 45.2}
{"Structure (SMILES)": "CNC(=O)c1cc2c(Oc3ccc(NC(=O)C4(C(=O)Nc5ccc(F)cc5)CC4)cc3)ccnc2cc1OC", "target": "Homeodomain-interacting protein kinase 4 (HIPK4, Homo sapiens, UniProt Q8NE63)", "assay": "enzyme activity, inhibitor, radiometric", "IC50 [µM]": 0.003}
{"Structure (SMILES)": "COc1oc(=O)c2cc(N)ccc2c1Cl", "target": "Rhomboid protease AarA (Providencia stuartii, UniProt P46116)", "assay": "enzyme activity, inhibitor, fluorescence", "IC50 [µM]": 71}
{"Structure (SMILES)": "CCn1ncc2c1-c1cnc(N)c(c1)O[C@H](C)c1cc(F)ccc1-c1nn(C)nc1C2", "target": "High affinity nerve growth factor receptor (NTRK1, Homo sapiens, UniProt P04629)", "assay": "enzyme activity, inhibitor, radiometric", "IC50 [µM]": 0.144}
{"Structure (SMILES)": "CC1=C[C@@]2(C[C@H](C)[C@H]3CC=C(C)C(=O)[C@@H]3O2)OC1=O", "target": "Tyrosine-protein phosphatase non-receptor type 1 (PTPN1, Homo sapiens, UniProt P18031)", "assay": "enzyme activity, inhibitor", "IC50 [µM]": "> 500"}
{"Structure (SMILES)": "N#Cc1ccc(COc2cccc(C3CCN(Cc4nc5ccc(C(=O)O)cc5n4C[C@@H]4CCO4)CC3)n2)c(F)c1", "target": "Glucagon-like peptide 2 receptor (GLP2R, Homo sapiens, UniProt O95838)", "assay": "cAMP, antagonist", "IC50 [µM]": 3.6}
{"Structure (SMILES)": "CCOC(F)(F)c1nnc2cnc(-c3cnc(OCC(F)(F)F)c(F)c3)cn12", "target": "Sodium channel protein type 1 subunit alpha (SCN1A, Homo sapiens, UniProt P35498)", "assay": "ion current, inhibitor, patch clamp", "IC50 [µM]": 0.683}
{"Structure (SMILES)": "Nc1ncnc2c1ncn2[C@@H]1O[C@H](CSCCNC(=O)NCc2ccccc2)[C@@H](O)[C@H]1O", "target": "PRMT3", "assay": "enzyme activity, inhibitor, fluorescence", "IC50 [µM]": 0.52}
{"Structure (SMILES)": "C[C@@H]1O[C@@H](O[C@@H]2[C@@H](O)[C@H](OCCc3ccc(O)c(O)c3)O[C@H](CO)[C@H]2OC(=O)/C=C/c2ccc(O)c(O)c2)[C@H](O)[C@H](O)[C@H]1O", "target": "LDHA", "assay": "enzyme activity, inhibitor", "setting": "pH 7.4", "IC50 [µM]": "> 500"}
{"Structure (SMILES)": "CCCCN1/C(=C/C=C/c2sc3ccc(Br)cc3[n+]2CCCC)Sc2ccc(Br)cc21", "target": "PRMT3", "assay": "enzyme activity, inhibitor, radiometric", "IC50 [µM]": 3.17}
{"Structure (SMILES)": "O=c1cc(-c2ccc(O)cc2)oc2c([C@@H]3O[C@H](CO)[C@@H](O)[C@H](O)[C@H]3O)c(O)cc(O)c12", "target": "MAOA", "assay": "enzyme activity, inhibitor", "IC50 [µM]": 38.6}
{"Structure (SMILES)": "Fc1ccc(CN(CC(F)(F)F)C2CCN(CCCc3c[nH]c4ccc(Cn5cncn5)cc34)CC2)cc1", "target": "Voltage-dependent T-type calcium channel subunit alpha-1I (CACNA1I, Homo sapiens, UniProt Q9P0X4)", "assay": "ion current, patch clamp", "IC50 [µM]": 0.0007}
{"Structure (SMILES)": "COc1cc2c(OC)nc3c4cc5c(cc4cc(OCCCN4CCCC4)c3c2cc1OC)OCO5", "target": "TDP1", "assay": "enzyme activity, inhibitor, fluorescence", "IC50 [µM]": 4.8}
{"Structure (SMILES)": "Cc1cccc(Nc2ccccc2C(=O)O)c1C", "target": "SLC22A6", "assay": "transporter uptake, inhibitor", "IC50 [µM]": 1.08}
{"Structure (SMILES)": "CC[C@@H](C(=O)Nc1ccc(C(N)=O)c(F)c1)n1cc(OC)c(-c2cc(Cl)ccc2-n2cc(C(F)(F)F)nn2)cc1=O", "target": "Coagulation factor IX (F9, Homo sapiens, UniProt P00740)", "assay": "enzyme activity, inhibitor", "IC50 [µM]": 2.2}
{"Structure (SMILES)": "COc1cc(C[C@H]2C(=O)OC[C@@H]2Cc2ccc(OC)c(OC)c2)ccc1O", "target": "Cone cGMP-specific 3',5'-cyclic phosphodiesterase subunit alpha' (PDE6C, Homo sapiens, UniProt P51160)", "assay": "enzyme activity, inhibitor", "IC50 [µM]": "> 20"}
{"Structure (SMILES)": "C=CC(=O)Nc1cc(Nc2nccc(Nc3cc(Cl)c(F)cc3C(C)(C)O)n2)c(OC)cc1N1CC[C@@H](N(C)C)C1", "target": "Focal adhesion kinase 1 (PTK2, Homo sapiens, UniProt Q05397)", "assay": "enzyme activity, inhibitor", "setting": "with preincubation", "IC50 [µM]": 0.255}
{"Structure (SMILES)": "CC[C@@H](C)[C@@H](NC(=O)[C@@H](CCC(N)=O)NC(=O)[C@H](NC(C)=O)C(C)C)C(=O)N[C@@H](C(=O)N[C@H](Cc1ccc(O)cc1)C(=O)N[C@H](CCCCN)C(N)=O)C(C)C", "target": "Insulin (INS, Homo sapiens, UniProt P01308)", "assay": "enzyme activity, inhibitor", "setting": "pH 7.4", "IC50 [µM]": "~75"}
{"Structure (SMILES)": "Nc1ncnc2c1ncn2[C@@H]1O[C@H](CSCCNC(=O)NCc2ccc(F)cc2)[C@@H](O)[C@H]1O", "target": "PRMT3", "assay": "enzyme activity, inhibitor, fluorescence", "IC50 [µM]": 5.9}
{"Structure (SMILES)": "OC[C@H]1O[C@@H](n2cnc3c(NCCCc4ccccc4)ncnc32)[C@H](O)[C@@H]1O", "target": "PRMT3", "assay": "enzyme activity, inhibitor, fluorescence", "IC50 [µM]": "> 100"}
{"Structure (SMILES)": "O=C(Nc1ccc([N+](=O)[O-])cc1[N+](=O)[O-])c1ccccc1", "target": "MAOA", "assay": "enzyme activity, inhibitor", "IC50 [µM]": 0.126}
